# According to ChEMBL document CHEMBL1795259, “Thymol, benzofuranoid, and phenylpropanoid derivatives: anti-inflammatory constituents from Eupatorium cannabinum” (J Nat Prod, 2011):
# Experiments:
# Details in all cases: Neutrophil
# [1] = Antiinflammatory activity in human neutrophils assessed as inhibition of fMLP/cytochalasin B-induced elastase release using MeO-Suc-Ala-Ala-Pro-Val-p-nitroanilide as elastase substrate at 10 ug/mL after 5 mins; type: functional
# In short: (§1)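 Neutrophils isolated from venous blood of healthy adult volunteers (20-28 y) by dextran sedimentation, Ficoll-Hypaque centrifugation and hypotonic erythrocyte lysis, >98% viable, kept in Ca2+-free HBSS pH 7.4 at 4 °C. Cells (6 × 10^5/mL) given 100 μM substrate, equilibrated 2 min at 37 °C, compound 5 min, then fMLP 100 nM/CB 0.5 μg/mL; A405 monitored continuously. Mean ± SEM, n = 3-4.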
# [2] = Antiinflammatory activity in human neutrophils assessed as inhibition of fMLP/cytochalasin B-induced superoxide anion production at 10 ug/mL after 5 mins by spectrophotometer analysis; type: functional
# In short: (§2)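 Donor neutrophils (6 × 10^5/mL) prepared as for elastase, with 0.5 mg/mL ferricytochrome c and 1 mM Ca2+. Equilibrated 2 min at 37 °C, compound or DMSO 5 min, CB 1 μg/mL 3 min, then fMLP 100 nM 10 min. A550 monitored continuously with stirring. SOD (100 U/mL)-inhibitable reduction, ε = 21.1/mM/10 mm. Mean ± SEM, n = 3-4.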
# [3] = Antiinflammatory activity in human neutrophils assessed as inhibition of fMLP/cytochalasin B-induced superoxide anion production after 5 mins by spectrophotometer analysis; type: functional, cell-based; in short: as §2
# [4] = Antiinflammatory activity in human neutrophils assessed as inhibition of fMLP/cytochalasin B-induced elastase release using MeO-Suc-Ala-Ala-Pro-Val-p-nitroanilide as elastase substrate after 5 mins; type: functional, cell-based; in short: as §1
Structure (SMILES),inhibition at 10 µg/mL [1] [%],inhibition at 10 µg/mL [2] [%],IC50 [3] [µM],IC50 [4] [µM]
C/C=C(/C)C(=O)OCC(C)(OC)c1ccc(C)cc1O (stereo not drawn),13.6,14.7,–,–
CC(=O)c1ccc(CO)cc1O,–,–,8.13,6.38
C/C=C(/C)C(=O)OCC(O)(COC(C)=O)c1ccc(C)cc1O (stereo not drawn),–,–,13.1,6.27
CC(=O)C(=O)c1ccc(C)cc1O,37.3,10.1,–,–
C=C(COC(=O)CC(C)C)c1ccc(C)cc1O,–,39.6,–,18.3
C/C=C(\C)C(=O)Oc1cc(C)ccc1C(C)COC(C)=O (stereo not drawn),21.6,–,18.4,–
C=C(COC(C)=O)c1ccc(C)cc1OC(=O)/C(C)=C/C,36.6,–,8.5,–
C/C=C(\C)C(=O)Oc1cc(C)ccc1C1(COC(C)=O)CO1 (stereo not drawn),–,–,8.32,25.8
COC(C)(COC(=O)C(C)C)c1ccc(C)cc1O (stereo not drawn),30,–,8.19,–
C=C1CC[C@]2(C)CC[C@]3(C)[C@H](CC[C@@H]4[C@@]5(C)CC[C@H](OC(C)=O)C(C)(C)[C@@H]5CC[C@]43C)[C@H]2[C@@H]1C [TARAXASTEROL ACETATE],4.73,0.68,–,–
C/C=C(/C)C(=O)O[C@@H]1Oc2cc(C)ccc2[C@@]1(C)O (relative stereo) [EUPATOBENZOFURAN],–,37.1,–,11.3
Cc1ccc2c(c1)OC(C)(O)C2=O (stereo not drawn),17.3,0.02,–,–
C=C(C)c1cc2cc(C(C)=O)c(O)cc2o1 [EUPARIN],12.6,13.7,–,–
O=c1cc(N2CCOCC2)oc2c(-c3ccccc3)cccc12 [LY-294002],–,–,1.09,1.98
C=C(CO)c1ccc(C)cc1O,1.86,2.67,–,–
O=c1ccc2ccccc2o1 [COUMARIN],23.8,8.5,–,–
C=C(COC(=O)/C(C)=C\C)c1ccc(C)cc1O,23,20.3,–,–
Cc1ccc2c(c1)OC1OC3(CCC21O)c1ccc(C)cc1OC3O (stereo not drawn),13,4.37,–,–
C=C(COC(=O)C(C)C)c1ccc(C)cc1O,–,32.7,–,16.1
